Assay results reported in the RNAGym collection of RNA variant scans (doi:10.1126/science.aae0568).
Fewer inactive variants are shown than the library holds.

B1: tRNA (parent)
chain: GUUCCGUUGGCGUAAUGGUAACGCGUCUCCCUCCUAAGGAGAAGACUGCGGGUUCGAGUCCCGUACGGAACG

Variants of: B1
Assay: yeast fitness relative to wild type (ratio to wild type); higher = fitter; tRNA-Arg(CCU), competitive growth, 37 C, YPD
How it was run: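 A pool of Saccharomyces cerevisiae strains, each with a tRNA-Arg(CCU) gene variant at the native genomic locus, was competed in YPD at 37°C for 24 hours across six parallel replicates. The variants had been chemically synthesised at a 3% per-site mutation rate over 69 sites, and gene amplicons before and after competition were read by 100-nucleotide paired-end sequencing. Darwinian fitness relative to wild type rested on changes in genotype frequencies. Genotypes required ≥ 100 starting reads, and estimates < 0.5 were set to 0.5.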

Variant	yeast fitness
C22U U47A G63A	0.503
C22U G67C	0.822
C22U C29U G41A C55U C61A	≤ 0.5
C22U A65U A70U	0.628
C22U C46G C55A C66A	0.564
C22U C24G U35C G56C U64A	≤ 0.5
G23C C46U C62U	0.592
G23A C30U	0.68
G23A U26A U28A C29G	≤ 0.5
C22U A70G	0.784
C22U G25C	0.697
C22U G25A	0.849
G23A C29U C30A G67A	≤ 0.5
G23A C27G C34A A45C U64G	≤ 0.5
G23C C46U A70U	0.622
C22U U26A C29U U54C C66U	≤ 0.5
G23A C49U A65C	0.523
C22U C27U A57U C61G	0.574
C22U C24U G58C A65C	≤ 0.5
G23A A36G C55G G63A A69U	≤ 0.5
C22U C27A C46A	0.66

Variant	yeast fitness
C22U U35C A36C	≤ 0.5
G23C C33A G50C G58C	≤ 0.5
G23A C55A	≤ 0.5
G23C C27U C29U G51A	0.645
C22U C31G G67C	0.653
G23A U26C C29U C33G	≤ 0.5
C22U C33U C34A G38C G52A	0.601
C22U U28A A37U G51C C66U	0.606
C22U C34U C62U A70C	≤ 0.5
G23C A36U G51C	≤ 0.5
C22U A43C A70C	0.643
C22U C33U	0.717
C22U C33G	0.551
C22U U32C A45U C46U A57U	≤ 0.5
C22U C62U A65C	0.691
G23A C27U A37U	0.58
C22U U54C	0.724
C22U C30G G50A	≤ 0.5
G23C C29G A43U G50A A70U	≤ 0.5
C22U C34A	0.641
C22U C34U	0.665

Variant	yeast fitness
G23C C30G	0.511
G23A C29U C30A A42U U53A	≤ 0.5
C22U C27U A70C	0.599
C22U U32G C34U A40G G58A C66U	≤ 0.5
G23A C27U C34U A45C A70U	0.57
C22U C31G G48C	≤ 0.5
C22U G38C G48A	≤ 0.5
C22U A40U U64A	≤ 0.5
C22U C30U C33U A45C A65C	≤ 0.5
G23C A37G C55G G67A	≤ 0.5
G23A C30U G63A	≤ 0.5
G23A U47C C49U	≤ 0.5
C22U G44C G48A G51A	0.57
G23A C66G	0.659
G23A C66A	0.535
G23A C66U	0.824
G23A C33G A69C	≤ 0.5
G23A A57C C62G	0.625
G23A C62U A69U	0.642
C22U G25C C33U A37U	≤ 0.5
G23A C30U C62A G68A	0.575

Variant	yeast fitness
G23C C31A C62U A70G	≤ 0.5
C22U A42G A45C C55G U64G	≤ 0.5
G23A A43C G44A A65G	0.637
C22U C33U G52A	0.566
G23C C29A C66U	≤ 0.5
C22U C24U C33G	0.502
G23C A37C	0.656
G23C A37G	≤ 0.5
C22U C31G C49U C66U G67A	0.563
C22U A69U	0.799
C22U C29A A36G A45U	≤ 0.5
C22U A42G U54C C55G A70U	≤ 0.5
G23C A36U G52C	≤ 0.5
C22U U32C G51A C61G	≤ 0.5
C22U G25A U54C A65U	0.555
G23A C46A G58A	0.566
C22U C30A A42C G58A	≤ 0.5
C22U C24A C27U	≤ 0.5
C22U C24A U28G	0.542
C22U C29U	0.821
